Source: PubChem (The Scripps Research Institute Molecular Screening Center)
Rows were chosen to be rich in hits. Some 1.9% of all compounds tested hit in one or more screens of this group.
M5 antag: antagonists of human muscarinic M5 receptor (CHRM5); actives 0.59% (n = 360,000); inhibition, % at 3 µM; P08912; CHO-hM5 cells, Fluo-8 calcium fluorescence, ACh EC80;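 active means inhibition above a per-plate cutoff, the mean of that plate's test compounds plus 3 SD, cut at about 27% in these data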
CHRM5 agonist: agonists of human muscarinic M5 receptor (CHRM5); activation, % at 3 µM; actives 0.19% (n = 360,000); P08912; CHO-K1 hM5 cells, Fluo-8 calcium fluorescence; 0% DMSO wells, 100% maximal acetylcholine response;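 active means activation above the run's mean over test compounds plus 3 SD, cut at about 23% in these data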;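 further: signal is peak over basal fluorescence ratio across the kinetic read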
CHRM4 antagonist: antagonists of human muscarinic M4 receptor (CHRM4). actives 0.73% (n = 360,000). CHO-hM4 cells, ACh EC80, Fluo-8 calcium fluorescence. AID 624125. inhibition, % at 3 µM. P08173;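 active means inhibition above its plate's cutoff, the mean inhibition of sample wells plus 3 SD, cut at about 27% in these data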
Target sequence (P08173 whole entry, looked up): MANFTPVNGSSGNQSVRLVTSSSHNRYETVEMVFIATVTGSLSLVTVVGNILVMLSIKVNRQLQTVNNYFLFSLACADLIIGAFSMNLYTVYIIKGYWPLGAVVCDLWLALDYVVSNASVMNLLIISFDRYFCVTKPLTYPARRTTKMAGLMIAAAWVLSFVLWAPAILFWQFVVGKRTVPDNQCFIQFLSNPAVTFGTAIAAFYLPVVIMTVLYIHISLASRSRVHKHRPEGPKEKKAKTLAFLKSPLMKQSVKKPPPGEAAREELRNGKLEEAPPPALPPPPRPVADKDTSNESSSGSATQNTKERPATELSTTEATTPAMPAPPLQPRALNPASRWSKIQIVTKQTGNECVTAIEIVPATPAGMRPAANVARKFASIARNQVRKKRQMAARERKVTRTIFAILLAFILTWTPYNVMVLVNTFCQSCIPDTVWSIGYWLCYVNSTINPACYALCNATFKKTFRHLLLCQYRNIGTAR
CHRM4 PAM: potentiates acetylcholine response at human M4 receptor. activation, % at 3 µM. actives 0.4% (n = 360,000). CHO-K1 hM4/Gqi5, Fluo-8 calcium fluorescence, ACh EC20; 0% = ACh EC20, 100% = maximal ACh. AID 624126;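 active means activation above its plate's cutoff, the mean activation of sample wells plus 3 SD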
M5 PAM: CHRM5 positive allosteric modulation; P08912; CHO-K1 hM5, Fluo-8 calcium, ACh EC20 PAM; 0% = ACh EC20, 100% = ACh EC100; activation, % at 3 µM; actives 0.3% (n = 360,000);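 active means activation above the run cutoff, the mean activation of all test compounds plus 3 SD, cut at about 18% in these data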
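Measured by: Fluo-8 calcium fluorescence; material: human M5 receptor in CHO-K1 cells; schedule: Post-acetylcholine fluorescence recording 140 s; benchmarks: low control EC20 acetylcholine (0%), high control EC100 acetylcholine (100%); read-out: Max/basal fluorescence ratio as % of EC20–EC100 ACh window; compound: single dose, 3 µM nominal final test concentration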
CHRM4 agonist: agonists of human muscarinic M4 receptor (CHRM4) | P08173 | CHO-K1 hM4/Gqi5, Fluo-8 calcium fluorescence; vehicle 0%, full acetylcholine response 100% | activation, % at 3 µM | actives 0.14% (n = 360,000);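 active means activation above the run mean over all test wells plus 3 SD, cut at about 32% in these data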;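 further: peak over basal fluorescence ratio per well then scaled between controls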
Hits are given with their value.

What do the screens show for `O=[N+]([O-])c1ccccc1CNc1ccc(F)c(Cl)c1`?
M5 antag: inactive; CHRM5 agonist: inactive; CHRM4 antagonist: inactive; CHRM4 PAM: inactive; M5 PAM: inactive; CHRM4 agonist: inactive

How did C[C@@H]1CCCCO[C@H](CN(C)C(=O)Cc2ccccc2)[C@@H](C)CN([C@H](C)CO)C(=O)c2cc(NC(=O)Nc3ccccc3)ccc2O1 do in these assays?
M5 antag: inactive; CHRM5 agonist: inactive; CHRM4 antagonist: inactive; CHRM4 PAM: inactive; M5 PAM: inactive; CHRM4 agonist: inactive

What do the screens show for `COc1ccccc1Nc1nc(-c2ccc3c(c2)NC(=O)CO3)cs1`?
M5 antag: inactive; CHRM5 agonist: inactive; CHRM4 antagonist: inactive; CHRM4 PAM: inactive; M5 PAM: inactive; CHRM4 agonist: inactive

What do the screens show for `O=C1C(=O)N(CCN2CCOCC2)C(c2ccc([N+](=O)[O-])cc2)/C1=C(/O)c1ccc2c(c1)OCO2` (stereo not drawn)?
M5 antag: inactive; CHRM5 agonist: inactive; CHRM4 antagonist: inactive; CHRM4 PAM: 21.7; M5 PAM: inactive; CHRM4 agonist: inactive

What do the screens show for `COc1cccc(C(=O)NCCSCc2c(F)cccc2Cl)c1`?
M5 antag: inactive; CHRM5 agonist: inactive; CHRM4 antagonist: inactive; CHRM4 PAM: inactive; M5 PAM: inactive; CHRM4 agonist: inactive

What do the screens show for `COc1ccc(N2C(=O)C(Cl)=C(N3CCCC(C)C3)C2=O)cc1` (stereo not drawn)?
M5 antag: inactive; CHRM5 agonist: inactive; CHRM4 antagonist: inactive; CHRM4 PAM: inactive; M5 PAM: inactive; CHRM4 agonist: inactive

What do the screens show for `O=[N+]([O-])c1ccc(S(=O)(=O)Nc2ccncc2)cc1`?
M5 antag: inactive; CHRM5 agonist: inactive; CHRM4 antagonist: inactive; CHRM4 PAM: inactive; M5 PAM: inactive; CHRM4 agonist: inactive

Results for NS(=O)(=O)c1cccc(NC(=O)c2ccccc2NS(=O)(=O)c2ccc(F)cc2)c1 ?
M5 antag: inactive; CHRM5 agonist: inactive; CHRM4 antagonist: inactive; CHRM4 PAM: inactive; M5 PAM: inactive; CHRM4 agonist: inactive

What do the screens show for `CC(=O)Nc1ccc(NC(=O)CSc2nnc(C)c(=O)n2N)cc1`?
M5 antag: inactive; CHRM5 agonist: inactive; CHRM4 antagonist: inactive; CHRM4 PAM: inactive; M5 PAM: inactive; CHRM4 agonist: inactive

Results for CCCOc1ccc(C(O)(CCC)CCN2CCCCC2)cc1 (stereo not drawn) ?
M5 antag: inactive; CHRM5 agonist: inactive; CHRM4 antagonist: inactive; CHRM4 PAM: inactive; M5 PAM: inactive; CHRM4 agonist: inactive

What do the screens show for `O=C(/C=C/c1ccc(F)cc1)NC(=S)NNC(=O)[C@H]1C[C@@H]1c1ccccc1`?
M5 antag: 28.9; CHRM5 agonist: inactive; CHRM4 antagonist: inactive; CHRM4 PAM: inactive; M5 PAM: inactive; CHRM4 agonist: 53.1

What do the screens show for `C=CCNC(=O)c1cccc2c1C(=O)c1ccc(N3CCCC3)cc1S2(=O)=O`?
M5 antag: inactive; CHRM5 agonist: inactive; CHRM4 antagonist: inactive; CHRM4 PAM: inactive; M5 PAM: inactive; CHRM4 agonist: inactive

What do the screens show for `CCN(CC)CCOC(=O)C1(C2CCCCC2)CCCCC1`?
M5 antag: 99; CHRM5 agonist: inactive; CHRM4 antagonist: 98; CHRM4 PAM: inactive; M5 PAM: inactive; CHRM4 agonist: inactive

What do the screens show for `COC(=O)C(Cc1ccc(O)cc1)NC(=O)CCC(=O)Nc1ccc(S(N)(=O)=O)cc1` (stereo not drawn)?
M5 antag: inactive; CHRM5 agonist: inactive; CHRM4 antagonist: inactive; CHRM4 PAM: inactive; M5 PAM: inactive; CHRM4 agonist: inactive

What do the screens show for `N#Cc1c(C(F)(F)F)cc(-c2ccco2)nc1SCc1ccncc1`?
M5 antag: inactive; CHRM5 agonist: inactive; CHRM4 antagonist: inactive; CHRM4 PAM: inactive; M5 PAM: inactive; CHRM4 agonist: inactive

What do the screens show for `Cc1onc(-c2c(F)cccc2Cl)c1C(=O)Nc1ccc(S(=O)(=O)N2CCOCC2)cc1`?
M5 antag: inactive; CHRM5 agonist: inactive; CHRM4 antagonist: inactive; CHRM4 PAM: inactive; M5 PAM: inactive; CHRM4 agonist: inactive

What do the screens show for `COc1ccc(CCNC(=O)CS(=O)(=O)c2cn(CC(=O)N(C(C)C)C(C)C)c3ccccc23)cc1OC`?
M5 antag: inactive; CHRM5 agonist: inactive; CHRM4 antagonist: inactive; CHRM4 PAM: inactive; M5 PAM: inactive; CHRM4 agonist: inactive

Results for CCN=C(NCC)SC1CC(=O)N(c2cccc(OC)c2)C1=O (stereo not drawn) ?
M5 antag: inactive; CHRM5 agonist: inactive; CHRM4 antagonist: 27; CHRM4 PAM: inactive; M5 PAM: inactive; CHRM4 agonist: inactive

Results for COc1ccc2c(c1)OC[C@H]1[C@H]2N2C(=O)c3ccc(C)cc3NC(=O)[C@@]2(C)[C@H]1c1ccccc1 ?
M5 antag: inactive; CHRM5 agonist: inactive; CHRM4 antagonist: inactive; CHRM4 PAM: inactive; M5 PAM: inactive; CHRM4 agonist: inactive

What do the screens show for `COc1ccccc1-c1oc2ccccc2c1-c1ccccc1OC`?
M5 antag: inactive; CHRM5 agonist: inactive; CHRM4 antagonist: inactive; CHRM4 PAM: inactive; M5 PAM: inactive; CHRM4 agonist: inactive

What do the screens show for `NCCC(=O)N1c2ccccc2Sc2ccc(Cl)cc21`?
M5 antag: 61; CHRM5 agonist: inactive; CHRM4 antagonist: 38; CHRM4 PAM: inactive; M5 PAM: inactive; CHRM4 agonist: inactive

How did COC(=O)c1cccc(N2C(=O)C[C@](Sc3ccc(C)cc3)(C(=O)OC)[C@H]2c2ccccc2)c1 do in these assays?
M5 antag: inactive; CHRM5 agonist: inactive; CHRM4 antagonist: 27; CHRM4 PAM: inactive; M5 PAM: inactive; CHRM4 agonist: inactive

How did CCCNC(=O)c1nnsc1S(=O)(=O)c1ccc(Cl)cc1 do in these assays?
M5 antag: inactive; CHRM5 agonist: inactive; CHRM4 antagonist: 65; CHRM4 PAM: inactive; M5 PAM: inactive; CHRM4 agonist: inactive

What do the screens show for `CCN(CC)c1ccc(/C=C(/C#N)c2nc3ccc(C)cc3[nH]2)c(OC(C)C)c1`?
M5 antag: 69; CHRM5 agonist: 58; CHRM4 antagonist: 56; CHRM4 PAM: inactive; M5 PAM: inactive; CHRM4 agonist: 46

What do the screens show for `CCOC(=O)c1c(C)[nH]c(C(=O)COC(=O)CCNS(=O)(=O)c2ccc(NC(C)=O)cc2)c1C`?
M5 antag: inactive; CHRM5 agonist: inactive; CHRM4 antagonist: inactive; CHRM4 PAM: inactive; M5 PAM: inactive; CHRM4 agonist: inactive

What do the screens show for `Cc1nc2ccccn2c1C(=O)NNS(=O)(=O)c1ccc(C(C)(C)C)cc1`?
M5 antag: 28; CHRM5 agonist: inactive; CHRM4 antagonist: inactive; CHRM4 PAM: inactive; M5 PAM: inactive; CHRM4 agonist: inactive

What do the screens show for `O=[N+]([O-])c1ccc(Nc2ccccc2)c2nonc12`?
M5 antag: inactive; CHRM5 agonist: inactive; CHRM4 antagonist: inactive; CHRM4 PAM: inactive; M5 PAM: inactive; CHRM4 agonist: inactive
